The species named for assay [1] is Homo sapiens. The experiment in a line: Inhibition of HDAC in human HeLa-S3 cells lysates assessed as remaining enzyme activity at 1.2 x 10^-5 M pre-incubated for 15 mins before HDAC-Glo I/II substrate addition and measured after 30 mins post substrate addition. The assay is classed as cell-free.
Assay [2] is filed under the species Homo sapiens. The experiment in a line: Inhibition of HDAC in human HeLa-S3 cells lysates assessed as remaining enzyme activity at 3 x 10^-6 M pre-incubated for 15 mins before HDAC-Glo I/II substrate addition and measured after 30 mins post substrate addition. It counts as cell-free.
Assay [3] is filed under the species Homo sapiens. The experiment in a line: Inhibition of HDAC in human HeLa-S3 cells lysates assessed as remaining enzyme activity at 1.5 x 10^-6 M pre-incubated for 15 mins before HDAC-Glo I/II substrate addition and measured after 30 mins post substrate addition. It counts as cell-free.
For assay [4], the target named is T1, Histone deacetylase 2 (Homo sapiens, UniProt Q92769). The experiment in a line: Inhibition of HDAC2 (unknown origin) assessed as remaining enzyme activity at 0.25 uM by ELISA-based assay. The gist of the method: (§1)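 Isoform screen by ELISA-based HDAC activity assay against HDAC1, HDAC2, HDAC3 and HDAC6. Each analog was tested at one final concentration: 0.025, 0.125, 0.25 or 1.25 µM. Read-out is percent deacetylase activity remaining, given as the mean with standard error of at least two independent trials.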
For orientation: ELISA stands for enzyme-linked immunosorbent assay.

Assay [5] concerns the target T2, Histone deacetylase 1 (Homo sapiens, UniProt Q13547). In words: Inhibition of HDAC1 (unknown origin) assessed as remaining enzyme activity at 0.25 uM by ELISA-based assay. The gist of the method:
as §1

The species entered for assay [6] is Homo sapiens. In words: Inhibition of HDAC in human HeLa-S3 cells lysates assessed as remaining enzyme activity at 6 x 10^-6 M pre-incubated for 15 mins before HDAC-Glo I/II substrate addition and measured after 30 mins post substrate addition. It counts as cell-free.
Assay [7] addresses T3, Protein deacetylase HDAC6 (Homo sapiens) (UniProt Q9UBN7).
T3 sequence (whole entry): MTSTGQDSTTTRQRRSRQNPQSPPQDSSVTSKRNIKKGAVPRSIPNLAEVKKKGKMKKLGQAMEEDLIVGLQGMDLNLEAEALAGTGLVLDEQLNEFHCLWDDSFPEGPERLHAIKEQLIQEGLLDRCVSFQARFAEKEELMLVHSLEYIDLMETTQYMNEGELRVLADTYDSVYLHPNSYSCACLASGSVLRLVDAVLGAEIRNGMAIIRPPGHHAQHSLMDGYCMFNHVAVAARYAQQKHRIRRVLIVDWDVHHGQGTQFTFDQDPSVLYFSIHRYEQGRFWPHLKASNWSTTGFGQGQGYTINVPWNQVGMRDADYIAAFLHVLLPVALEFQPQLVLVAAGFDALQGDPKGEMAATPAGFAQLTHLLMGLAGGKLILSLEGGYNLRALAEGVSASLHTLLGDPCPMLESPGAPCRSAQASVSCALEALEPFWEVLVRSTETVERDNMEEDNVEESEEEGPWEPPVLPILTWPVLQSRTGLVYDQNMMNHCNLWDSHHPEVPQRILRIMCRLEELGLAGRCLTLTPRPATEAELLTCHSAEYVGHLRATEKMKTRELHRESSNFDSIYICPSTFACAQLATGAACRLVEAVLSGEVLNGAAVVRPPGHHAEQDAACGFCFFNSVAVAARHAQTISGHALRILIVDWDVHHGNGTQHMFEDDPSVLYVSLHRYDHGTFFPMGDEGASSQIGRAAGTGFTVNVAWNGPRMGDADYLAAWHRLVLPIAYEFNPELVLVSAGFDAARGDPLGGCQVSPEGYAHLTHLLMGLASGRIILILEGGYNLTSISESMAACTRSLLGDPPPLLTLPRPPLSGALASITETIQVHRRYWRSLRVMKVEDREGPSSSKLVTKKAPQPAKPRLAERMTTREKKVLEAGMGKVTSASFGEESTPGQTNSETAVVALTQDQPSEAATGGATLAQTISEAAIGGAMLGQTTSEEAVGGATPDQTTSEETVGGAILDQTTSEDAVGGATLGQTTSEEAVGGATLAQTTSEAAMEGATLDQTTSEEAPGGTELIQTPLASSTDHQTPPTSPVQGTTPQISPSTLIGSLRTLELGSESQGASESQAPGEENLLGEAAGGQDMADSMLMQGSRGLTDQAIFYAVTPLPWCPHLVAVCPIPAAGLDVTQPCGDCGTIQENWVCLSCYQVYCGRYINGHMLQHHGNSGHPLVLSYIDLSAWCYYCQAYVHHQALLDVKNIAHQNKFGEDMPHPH
In words: Inhibition of HDAC6 (unknown origin) assessed as remaining enzyme activity at 0.25 uM by ELISA-based assay. The gist of the method: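 Single-concentration isoform screen using an ELISA-based HDAC activity assay, run in parallel against HDAC1, HDAC2, HDAC3 and HDAC6. Read-out is percent deacetylase activity remaining, given as the mean of at least two independent trials with standard error.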

Assay [8] is filed under the species Homo sapiens. The experiment in a line: Inhibition of HDAC in human HeLa-S3 cells lysates assessed as remaining enzyme activity at 7.5 x 10^-7 M pre-incubated for 15 mins before HDAC-Glo I/II substrate addition and measured after 30 mins post substrate addition. It counts as cell-free.
Assay [9] deals with T4, Histone deacetylase 3 (Homo sapiens, UniProt O15379). The experiment in a line: Inhibition of HDAC3 (unknown origin) assessed as remaining enzyme activity at 5 x 10^-7 M by ELISA-based assay.
Assay [10] has as its target T1, Histone deacetylase 2. In words: Inhibition of HDAC2 (unknown origin) assessed as remaining enzyme activity at 5 x 10^-7 M by ELISA-based assay.
Assay [11] deals with T4, Histone deacetylase 3. The experiment in a line: Inhibition of HDAC3 (unknown origin) assessed as remaining enzyme activity at 0.25 uM by ELISA-based assay. A digest of the protocol:
as §1

Assay [12] has as its target T3, Protein deacetylase HDAC6 (Homo sapiens). In words: Inhibition of HDAC6 in human U937 cells assessed as increase in acetylated-alpha-tubulin level incubated for 18 hrs by Western blot method. The assay is classed as cell-based. The gist of the method:
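U937 cells were treated with inhibitor at 10–40 µM, with 1% DMSO as vehicle control. Cells were then lysed, run on SDS-PAGE, transferred to PVDF and western-blotted for acetyl-Lys40 α-tubulin, with acetyl-Lys9 histone H3 as the class I marker. GAPDH was probed as a loading control, and trials were repeated.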
(In general: In western blotting, separated proteins are transferred to a membrane and probed.)

Assay [13] concerns the target T1, Histone deacetylase 2. In words: Inhibition of HDAC2 in human U937 cells assessed as increase in acetylated-histone H3 level at 10 to 40 uM incubated for 18 hrs by Western blot method. It counts as cell-based. The gist of the method:
(§2)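 U937 cells were treated with 10–40 µM compound, with a 1% DMSO vehicle control. Cells were then lysed and the lysates run on SDS-PAGE and transferred to PVDF. Blots were probed for histone H3 acetyl-Lys9, which reports class I HDAC (1, 2, 3) inhibition, with GAPDH as the loading control. Repeat trials were run.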

In assay [14] the target is T2, Histone deacetylase 1. In words: Inhibition of HDAC1 in human U937 cells assessed as increase in acetylated-histone H3 level at 10 to 40 uM incubated for 18 hrs by Western blot method. It counts as cell-based. The gist of the method:
as §2

Assay [15] addresses T4, Histone deacetylase 3. The experiment in a line: Inhibition of HDAC3 in human U937 cells assessed as increase in acetylated-histone H3 level at 10 to 40 uM incubated for 18 hrs by Western blot method. It counts as cell-based. The gist of the method:
as §2

The source made the active and inactive calls. The rule behind the calls is not given here.

T4 sequence (O15379 whole entry): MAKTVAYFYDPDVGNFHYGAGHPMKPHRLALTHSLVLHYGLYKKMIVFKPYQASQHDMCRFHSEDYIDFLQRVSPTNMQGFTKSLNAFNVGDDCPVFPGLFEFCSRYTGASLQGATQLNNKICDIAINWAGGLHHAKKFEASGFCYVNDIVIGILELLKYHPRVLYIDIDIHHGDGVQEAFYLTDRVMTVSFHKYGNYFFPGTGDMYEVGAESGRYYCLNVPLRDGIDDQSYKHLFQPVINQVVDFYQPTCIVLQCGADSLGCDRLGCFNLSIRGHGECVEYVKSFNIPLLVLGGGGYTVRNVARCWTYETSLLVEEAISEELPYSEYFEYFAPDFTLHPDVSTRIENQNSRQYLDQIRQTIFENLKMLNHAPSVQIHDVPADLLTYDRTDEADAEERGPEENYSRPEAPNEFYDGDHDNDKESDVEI
T1 sequence (Q92769 whole entry, canonical isoform): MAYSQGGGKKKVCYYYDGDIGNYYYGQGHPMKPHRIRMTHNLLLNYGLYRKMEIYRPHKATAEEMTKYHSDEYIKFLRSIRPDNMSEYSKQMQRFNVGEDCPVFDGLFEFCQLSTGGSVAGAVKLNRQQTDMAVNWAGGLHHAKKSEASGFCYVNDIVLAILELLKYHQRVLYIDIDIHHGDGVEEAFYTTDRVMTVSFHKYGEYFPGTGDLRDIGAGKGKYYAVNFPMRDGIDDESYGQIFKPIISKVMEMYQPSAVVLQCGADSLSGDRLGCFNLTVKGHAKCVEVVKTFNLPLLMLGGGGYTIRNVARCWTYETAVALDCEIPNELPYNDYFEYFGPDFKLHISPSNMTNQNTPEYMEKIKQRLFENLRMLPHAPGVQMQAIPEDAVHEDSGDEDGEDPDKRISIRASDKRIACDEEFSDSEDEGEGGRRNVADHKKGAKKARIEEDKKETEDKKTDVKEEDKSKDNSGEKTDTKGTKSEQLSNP
T2 sequence (Q13547 whole entry): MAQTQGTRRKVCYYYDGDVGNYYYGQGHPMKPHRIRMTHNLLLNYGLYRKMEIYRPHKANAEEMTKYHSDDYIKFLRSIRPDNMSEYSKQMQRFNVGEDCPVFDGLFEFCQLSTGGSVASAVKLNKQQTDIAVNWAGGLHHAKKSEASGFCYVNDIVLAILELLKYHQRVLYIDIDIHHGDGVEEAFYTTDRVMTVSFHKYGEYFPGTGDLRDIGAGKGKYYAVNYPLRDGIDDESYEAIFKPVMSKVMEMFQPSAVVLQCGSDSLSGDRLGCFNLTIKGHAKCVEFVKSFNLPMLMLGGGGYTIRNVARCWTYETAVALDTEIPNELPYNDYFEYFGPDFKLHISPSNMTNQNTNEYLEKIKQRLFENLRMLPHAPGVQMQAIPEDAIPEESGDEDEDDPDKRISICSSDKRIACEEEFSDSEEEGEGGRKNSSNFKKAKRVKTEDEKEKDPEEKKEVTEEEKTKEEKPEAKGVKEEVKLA

Regarding `CCCCC(CCCC(=O)NO)CCC(=O)Nc1ccccc1` (stereo not given), the Activity in [1] is 23%; in [2] it was 66%; in [3] it was 88%; in assay [4] it was 83%; in assay [5] it was 81 to 84%; in assay [6] it was 42%. The Activity in assay [7] was 35%; in assay [8], 101%; in assay [9], 83%; in [10], 73%; in assay [11], 74 to 92%.
Consider `O=C(CCCC(CCC(=O)Nc1ccccc1)Cc1ccccc1)NO` (stereo not given), for which the inhibition entry in assay [12] is “Dose-dependent effect”. In addition, the inhibition entry in [13], in assay [14] and in assay [15] was “Active” in each case.

The record behind these values is ChEMBL document CHEMBL4052702 (Bioorg Med Chem Lett, 2017).
